Experimental data: ChEMBL document CHEMBL4190318 (Eur J Med Chem, 2017)
Activity calls are given as the source filed them. No cut-off for these calls is given here.

Columns and labels:
[1] = biological target: T1, N-acylethanolamine-hydrolyzing acid amidase (Rattus norvegicus, UniProt Q5KTC7); assay: Inhibition of rat NAAA expressed in HEK293 cells using heptadecenoylethanolamide as substrate after 30 mins by HPLC-MS/MS analysis
T1 sequence (Q5KTC7 whole entry): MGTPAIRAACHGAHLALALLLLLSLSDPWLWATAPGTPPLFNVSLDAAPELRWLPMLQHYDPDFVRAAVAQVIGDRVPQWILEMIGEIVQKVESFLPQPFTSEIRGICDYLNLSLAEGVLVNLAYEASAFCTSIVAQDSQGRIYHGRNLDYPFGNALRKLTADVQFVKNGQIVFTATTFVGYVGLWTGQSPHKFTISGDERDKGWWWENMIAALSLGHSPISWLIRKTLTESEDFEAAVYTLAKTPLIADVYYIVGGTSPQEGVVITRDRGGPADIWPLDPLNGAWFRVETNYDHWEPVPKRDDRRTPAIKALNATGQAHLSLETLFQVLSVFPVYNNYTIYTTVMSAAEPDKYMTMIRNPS
Outline: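 Rat NAAA activity measured against heptadecenoylethanolamide (C17:1 FAE) substrate, with hydrolysis products quantified by LC-MS. IC50 derived by nonlinear regression of concentration-response curves. Runs done in triplicate (n = 3); mean ± SD of three independent experiments.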

[2] = biological target: T2, Acid ceramidase (Rattus norvegicus) (UniProt Q6P7S1); assay: Inhibition of rat acid ceramidase expressed in HEK293 cells assessed as remaining activity at 20 uM using N-lauroylceramide as substrate after 30 mins by LC-MS analysis (reference value: 100 +/- 21.4 %); format: cell-based
T2 sequence (whole entry): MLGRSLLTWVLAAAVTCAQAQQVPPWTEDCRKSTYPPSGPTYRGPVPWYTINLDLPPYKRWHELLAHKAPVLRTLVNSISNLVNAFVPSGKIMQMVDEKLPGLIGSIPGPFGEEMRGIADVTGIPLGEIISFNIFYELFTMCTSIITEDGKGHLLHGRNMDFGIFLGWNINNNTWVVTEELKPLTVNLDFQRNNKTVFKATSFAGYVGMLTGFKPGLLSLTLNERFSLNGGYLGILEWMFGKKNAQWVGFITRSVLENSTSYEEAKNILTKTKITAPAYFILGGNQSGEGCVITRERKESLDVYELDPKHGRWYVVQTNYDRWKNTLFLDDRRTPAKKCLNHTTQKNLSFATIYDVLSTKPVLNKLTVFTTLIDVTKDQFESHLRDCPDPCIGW

[3] = biological target: N-acylethanolamine acid amidase (Rattus norvegicus); assay: Inhibition of rat N-acylethanolamine acid amidase expressed in HEK293 cells using heptadecenoylethanolamide as substrate after 30 mins by LC-MS analysis
[4] = biological target: T3, N-acylethanolamine-hydrolyzing acid amidase (Rattus norvegicus) (UniProt Q5KTC7); assay: Inhibition of rat NAAA expressed in HEK293 cells at 50 to 250 nM using heptadecenoylethanolamide as substrate after 30 mins in presence of covalent beta-lactone NAAA inhibitor ARN077 by Yonetani-Theorell plot analysis
T3 sequence (whole entry): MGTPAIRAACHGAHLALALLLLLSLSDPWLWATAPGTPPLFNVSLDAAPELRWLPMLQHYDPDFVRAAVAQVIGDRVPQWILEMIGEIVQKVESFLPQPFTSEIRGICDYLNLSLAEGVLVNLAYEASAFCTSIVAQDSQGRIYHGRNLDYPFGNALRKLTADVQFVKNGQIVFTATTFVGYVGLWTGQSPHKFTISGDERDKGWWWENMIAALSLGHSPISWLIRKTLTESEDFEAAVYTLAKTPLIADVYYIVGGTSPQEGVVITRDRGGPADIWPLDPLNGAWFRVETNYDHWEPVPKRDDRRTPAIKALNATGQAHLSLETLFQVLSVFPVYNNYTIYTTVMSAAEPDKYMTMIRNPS

[5] = biological target: T3, N-acylethanolamine-hydrolyzing acid amidase (Rattus norvegicus); assay: Inhibition of rat NAAA expressed in HEK293 cells at 50 to 250 nM using heptadecenoylethanolamide as substrate after 30 mins in presence of non-covalent competitive NAAA inhibitor E8 by Yonetani-Theorell plot analysis; format: cell-based
[6] = biological target: T3, N-acylethanolamine-hydrolyzing acid amidase (Rattus norvegicus); assay: Reversible inhibition of rat NAAA expressed in HEK293 cells at 10 fold IC50 preincubated for 10 mins followed by 100 fold dilution using heptadecenoylethanolamide as substrate by HPLC-MS/MS analysis; format: cell-based
[7] = compound: O=C(CCCCCc1ccc(Cl)cc1)N1CCOC1=O; assay: (§1) Inhibition of rat NAAA expressed in HEK293 cells assessed as enzyme Vmax per mg protein in presence of varying concentration of heptadecenoylethanolamide substrate after 30 mins by Michaelis-Menten plot analysis (reference value: 9383 +/- 937 nmol/min); format: cell-based
[8] = compound: O=C(CCCCCc1cccc(Cl)c1)N1CCOC1=O; assay: as §1; format: cell-based
[9] = compound: O=C(CCCCCc1ccc(Cl)cc1)N1CCOC1=O; assay: (§2) Inhibition of rat NAAA expressed in HEK293 cells assessed as Km for substrate in presence of varying concentration of heptadecenoylethanolamide substrate after 30 mins by Michaelis-Menten plot analysis (reference value: 1395 +/- 260 microM); format: cell-based
[10] = compound: O=C(CCCCCc1cccc(Cl)c1)N1CCOC1=O; assay: as §2; format: cell-based

Molecule | IC50 [1] [µM] | also measured
Cc1ccc(CCCCCC(=O)N2CCOC2=O)cc1C | > 20 | –
Cc1ccc(Oc2ccc(C(=O)N3CCOC3=O)cc2)cc1 | 6.4 | –
COc1cccc(CCCCCC(=O)N2CCOC2=O)c1 | 16.3 | –
O=C(O)c1cccc(CCCCCC(=O)N2CCOC2=O)c1 | > 20 | –
COc1ccc(CCCCCC(=O)N2CCOC2=O)cc1 | > 20 | –
O=C(CCCCCc1ccc(Br)cc1)N1CCOC1=O | 8.51 | –
O=C1OCCN1C(=O)c1ccc(Oc2ccc(O)cc2)cc1 | > 20 | –
CSc1ccc(CCCCCC(=O)N2CCOC2=O)cc1 | > 20 | –
O=C(CCCCCc1ccccc1)N1CCOC1=O | – | Activity [2]: 90.6%; IC50 [3]: 0.27 µM
O=C(CCCCCc1ccc(O)cc1)N1CCOC1=O | – | Activity [2]: 95.1%
O=C(O)c1ccc(CCCCCC(=O)N2CCOC2=O)cc1 | > 20 | –
O=C(CCCCCc1ccccc1O)N1CCOC1=O | > 20 | –
O=C(CCCCCc1ccc(O)c(Cl)c1)N1CCOC1=O | > 20 | –
O=C(CCCCCc1cccc(CO)c1)N1CCOC1=O | > 20 | –
O=C(CCCCCc1cccc(O)c1)N1CCOC1=O | 8.64 | –
NC(=O)c1ccc(CCCCCC(=O)N2CCOC2=O)cc1 | > 20 | –
O=C(CCCCCc1cccc(Cl)c1)N1CCOC1=O | – | Activity [2]: 85.3%; inhibition [4]: Active; inhibition [5]: Active; inhibition [6]: Active
O=C1OCCN1C(=O)c1ccc(Oc2cccc(Cl)c2)cc1 | 7.74 | –
O=C(CCCCCc1ccc(I)cc1)N1CCOC1=O | > 20 | –
Nc1ccc(CCCCCC(=O)N2CCOC2=O)cc1 | 15.7 | –
O=C(CCCCCc1ccccc1Cl)N1CCOC1=O | > 20 | –
NC(=O)c1cccc(CCCCCC(=O)N2CCOC2=O)c1 | > 20 | –
CSc1cccc(CCCCCC(=O)N2CCOC2=O)c1 | 12.8 | –
Nc1cccc(CCCCCC(=O)N2CCOC2=O)c1 | > 20 | –
Cc1ccccc1CCCCCC(=O)N1CCOC1=O | > 20 | –
N-acylethanolamine-hydrolyzing acid amidase (Rattus norvegicus), Q5KTC7 (protein) MGTPAIRAACHGAHLALALLLLLSLSDPWLWATAPGTPPLFNVSLDAAPELRWLPMLQHYDPDFVRAAVAQVIGDRVPQWILEMIGEIVQKVESFLPQPFTSEIRGICDYLNLSLAEGVLVNLAYEASAFCTSIVAQDSQGRIYHGRNLDYPFGNALRKLTADVQFVKNGQIVFTATTFVGYVGLWTGQSPHKFTISGDERDKGWWWENMIAALSLGHSPISWLIRKTLTESEDFEAAVYTLAKTPLIADVYYIVGGTSPQEGVVITRDRGGPADIWPLDPLNGAWFRVETNYDHWEPVPKRDDRRTPAIKALNATGQAHLSLETLFQVLSVFPVYNNYTIYTTVMSAAEPDKYMTMIRNPS | – | Vmax [7]: 9900 nmol/min/mg; Vmax [8]: 2790 nmol/min/mg; Km [9]: 1670 µM; Km [10]: 1280 µM

Further lines, with some results ahead:

IC50 [1] [µM] | Molecule | also measured
0.19 | O=C(CCCCCc1ccc(CO)cc1)N1CCOC1=O | –
0.43 | O=C(CCCCCc1cccc(Br)c1)N1CCOC1=O | –
4.6 | O=C(CCCCCc1ccc(Cl)cc1)N1CCOC1=O | –
0.092 | O=C1OCCN1C(=O)c1ccc(OC2CCCCC2)cc1 | Activity [2]: 81.7%; IC50 [3]: 0.092 µM
0.058 | O=C(CCCCCc1cccc(C(F)(F)F)c1)N1CCOC1=O | –
0.12 | O=C1OCCN1C(=O)c1ccc(OC2CCCC2)cc1 | –
5.21 | Cc1cccc(Oc2ccc(C(=O)N3CCOC3=O)cc2)c1 | –
0.026 | O=C(CCCCCc1ccc(F)c(Cl)c1)N1CCOC1=O | –
0.16 | O=C(CCCCCc1ccc(O)c(F)c1)N1CCOC1=O | –
0.48 | CCC(CC)Oc1ccc(C(=O)N2CCOC2=O)cc1 | –
0.21 | O=C1OCCN1C(=O)c1ccc(OC2CCC(O)CC2)cc1 (stereo unspecified) | –
0.64 | CCCCCCOc1ccc(C(=O)N2CCOC2=O)cc1 | –
1.04 | O=C(CCCCCc1ccc(C(F)(F)F)cc1)N1CCOC1=O | –
0.33 | O=C1OCCN1C(=O)c1ccc(OC2CCOCC2)cc1 | –
1.34 | CCCCOc1ccc(C(=O)N2CCOC2=O)cc1 | –
3.12 | O=C(CCCCCc1cccc(I)c1)N1CCOC1=O | –
